Assay results: ChEMBL document CHEMBL1158691, “Brevicompanine C, cyclo-(D-Ile-L-Trp), and cyclo-(D-Leu-L-Trp), plant growth regulators from Penicillium brevi-compactum” (2005)
The source made the active and inactive calls. The calls are words filed in the database; no cut-off is given here.

Key:
[1] = tested on: Lactuca sativa; assay: Induction of hypocotyl elongation in lettuce seedlings at 10 mg/L after 4 days under 100 uE/m'2 light; assay type: functional
How it was run: (§1)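 Lactuca sativa cv. Kingcisco seeds sown on filter paper wetted with deionized water, 1 day at 24 °C in continuous light (100 μE/m² s). Uniform seedlings (radicles 2 mm) moved to small dishes on filter paper with 1 mL deionized water containing test compound, kept 4 days at 24 °C in continuous light. Hypocotyl and root lengths measured; mean compared with untreated control; triplicate experiments.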

[2] = tested on: Lactuca sativa; assay: Induction of root elongation in lettuce seedlings at 1 to 100 mg/L after 4 days under 100 uE/m'2 light; assay type: functional, organism-based; how it was run: as §1
[3] = tested on: Lactuca sativa; assay: Induction of hypocotyl elongation in lettuce seedlings at 100 mg/L after 4 days under 100 uE/m'2 light; assay type: functional; how it was run: as §1
[4] = tested on: Lactuca sativa; assay: Induction of root elongation in lettuce seedlings at 100 mg/L after 4 days under 100 uE/m'2 light relative to control; assay type: functional; how it was run: as §1
[5] = tested on: Lactuca sativa; assay: Induction of hypocotyl elongation in lettuce seedlings at 1 mg/L after 4 days under 100 uE/m'2 light; assay type: functional; how it was run: as §1
[6] = tested on: Lactuca sativa; assay: Inhibition of hypocotyl elongation of lettuce seedlings at 100 mg/L after 4 days under 100 uE/m'2 light relative to control; assay type: functional; how it was run: as §1
[7] = tested on: Lactuca sativa; assay: Inhibition of root elongation in lettuce seedlings at 1 to 100 mg/L after 4 days under 100 uE/m'2 light; assay type: functional, organism-based; how it was run: as §1
[8] = tested on: Lactuca sativa; assay: Inhibition of hypocotyl elongation in lettuce seedlings at 1 to 100 mg/L after 4 days under 100 uE/m'2 light relative to control; assay type: functional, organism-based; how it was run: as §1

Structure (SMILES) | Activity [1] | Activity [2] | Activity [3] | Activity [4] | Activity [5] | Activity [6] | Activity [7] | Activity [8] | inhibition at 100 µg/mL ([6]; 96 h)
C=C1C[C@]23C[C@@]1(O)CC[C@H]2[C@@]12C=C[C@H](O)[C@](C)(C(=O)O1)C2[C@@H]3C(=O)O (stereo partly specified) [GIBBERELLINE] | 433% | Active | 433% | 164% | 433% |  |  |  | 
CC(C)C[C@H]1NC(=O)[C@H](Cc2c[nH]c3ccccc23)NC1=O |  | Active |  | 164% |  | inactive |  |  | 
O=C(O)Cc1c[nH]c2ccccc12 |  |  |  |  |  |  | Active | Active | 
CC[C@H](C)[C@H]1NC(=O)[C@H](Cc2c[nH]c3ccccc23)NC1=O |  | Active |  | 167% |  | inactive |  |  | 
C=CC(C)(C)[C@@]12C[C@H]3C(=O)N[C@H](C(C)C)C(=O)N3[C@@H]1Nc1ccccc12 [BREVICOMPANINE] |  | Active |  | 212% |  |  |  |  | 46%
